Test [1] has as its target Pepsin A (Sus scrofa) (UniProt P00791). The test can be described thus: The compound was tested for time dependent inhibition against carboxyl protease (pepsin); Yes.
The target of a further test is Pepsin A (Sus scrofa, UniProt P00791). The test can be described thus: The compound was tested for inhibition of carboxyl protease (pepsin) inhibition. The essentials: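 Porcine pepsin was assayed spectrophotometrically with the heptapeptide substrate Phe-Gly-His-Phe(NO2)-Phe-Ala-Phe-OMe (Km 4.0×10^-5 M). Fractional velocity (Vi/V0) was plotted against inhibitor concentration to obtain IC50. IC50 was converted to Ki with Cha's equation, Ki = (IC50 − Et/2)(1 + S/Km)^-1, using total enzyme and substrate concentrations. Time-dependent inhibitors were preincubated with enzyme for 10 min, and steady-state velocities were used.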

Test [2] has as its target Pepsin A (Sus scrofa) (UniProt P00791). The test can be described thus: The compound was tested for time dependent inhibition against carboxyl protease (pepsin); No inhibition.

TDI and Ki data for ten molecules are collected here from ChEMBL document CHEMBL1122088, “Synthesis of analogues of the carboxyl protease inhibitor pepstatin. Effect of structure in subsite P3 on inhibition of pepsin” (J Med Chem, 1982).

Molecules are shown by their SMILES. Active and inactive are the calls of the source. The calls are words filed in the database; no cut-off is given here. Square brackets hold non-standard residues; d marks the D form. Peptide text beside a SMILES is read from it. * marks the point of attachment. Sta = CC(C)C[C@H](N)[C@@H](O)CC(=O)O; Isovaleryl = CC(C)CC(=O)*; NHIsopentyl = CC(C)CCN*

Sequence of Pepsin A (P00791 whole entry): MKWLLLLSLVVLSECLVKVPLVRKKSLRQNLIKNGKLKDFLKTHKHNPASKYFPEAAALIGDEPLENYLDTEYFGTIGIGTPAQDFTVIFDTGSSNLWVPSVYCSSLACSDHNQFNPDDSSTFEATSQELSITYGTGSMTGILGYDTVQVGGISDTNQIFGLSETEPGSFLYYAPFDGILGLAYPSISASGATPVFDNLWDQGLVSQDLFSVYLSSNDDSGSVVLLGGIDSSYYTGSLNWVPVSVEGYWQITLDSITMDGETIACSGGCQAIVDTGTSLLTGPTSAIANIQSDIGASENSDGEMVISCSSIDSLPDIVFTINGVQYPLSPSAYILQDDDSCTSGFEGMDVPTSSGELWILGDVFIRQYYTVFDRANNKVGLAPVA
Sequence of Pepsin A (Sus scrofa) (P00791 60-385 limits assumed): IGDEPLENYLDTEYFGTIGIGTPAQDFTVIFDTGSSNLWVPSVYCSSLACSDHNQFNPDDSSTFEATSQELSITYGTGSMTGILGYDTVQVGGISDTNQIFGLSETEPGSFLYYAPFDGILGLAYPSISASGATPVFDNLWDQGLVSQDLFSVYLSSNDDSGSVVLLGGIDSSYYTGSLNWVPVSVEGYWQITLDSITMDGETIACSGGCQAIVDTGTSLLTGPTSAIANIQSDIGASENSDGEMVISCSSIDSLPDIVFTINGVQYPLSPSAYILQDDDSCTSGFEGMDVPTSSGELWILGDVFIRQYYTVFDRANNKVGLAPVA

The Ki is the equilibrium dissociation constant of an inhibitor or competing ligand from its target. Read a low Ki as a stronger hold on the target. As for `CC(C)CCNC(=O)[C@H](C)NC(=O)C[C@H](O)[C@H](CC(C)C)NC(=O)[C@@H](NC(=O)[C@@H](NC(=O)CC(C)C)C(C)C)C(C)C` (Isovaleryl-VV[Sta]A-NHIsopentyl), the TDI result on Pepsin A (Sus scrofa) [1] was “Active”. In addition, the Ki at Pepsin A is ~0.1 nM.
Take `CC(C)CCNC(=O)[C@H](C)NC(=O)C[C@H](O)[C@H](CC(C)C)NC(=O)[C@@H](NC(=O)[C@@H](NC(=O)OC(C)(C)C)C(C)C)C(C)C`: the TDI entry on Pepsin A (Sus scrofa) [1] is “Active”. Further, on Pepsin A, the Ki is ~6 nM.
For the molecule `CCC(CC)C(=O)N[C@H](C(=O)N[C@@H](CC(C)C)[C@@H](O)CC(=O)N[C@@H](C)C(=O)NCCC(C)C)C(C)C`, the TDI entry on Pepsin A (Sus scrofa) [1] is “Active”. This molecule also gave a Ki on Pepsin A of 0.18 nM.
For the molecule `CC(C)CCNC(=O)[C@H](C)NC(=O)C[C@H](O)[C@H](CC(C)C)NC(=O)[C@@H](NC(=O)[C@H](NC(=O)OC(C)(C)C)C(C)C)C(C)C`, the TDI result at Pepsin A (Sus scrofa) [1] is “Active”. On Pepsin A, the affinity, expressed as Ki, was 11 nM.
As to `CC(C)CCNC(=O)[C@H](C)NC(=O)C[C@H](O)[C@H](CC(C)C)NC(=O)[C@@H](NC(=O)CC(C)C)C(C)C`, on Pepsin A (Sus scrofa) [1], the TDI entry is “Active”. In addition, the Ki on Pepsin A was found to be 2.9 nM.
As for `CC(C)CCNC(=O)[C@H](C)NC(=O)C[C@H](O)[C@H](CC(C)C)NC(=O)[C@@H](NC(=O)OC(C)(C)C)C(C)C`, the Ki at Pepsin A amounted to 170 nM. Also, on Pepsin A (Sus scrofa) [2], the TDI result is “inactive”.
As for `CCC(C)C(=O)N[C@H](C(=O)N[C@@H](CC(C)C)[C@@H](O)CC(=O)N[C@@H](C)C(=O)NCCC(C)C)C(C)C` (stereo not given in full), the TDI result on Pepsin A (Sus scrofa) [1] was “Active”. Besides, the Ki at Pepsin A stood at 0.31 nM.
For `CC(C)CCNC(=O)[C@H](C)NC(=O)C[C@H](O)[C@H](CC(C)C)NC(=O)[C@@H](NC(=O)OC(C)C)C(C)C`, on Pepsin A, the Ki was determined as 8.6 nM. Besides, the TDI result on Pepsin A (Sus scrofa) [2] is “inactive”.
On to `CC(C)CCNC(=O)[C@H](C)NC(=O)C[C@H](O)[C@H](CC(C)C)NC(=O)[C@@H](NC(=O)C(C)C)C(C)C`, for which the TDI result at Pepsin A (Sus scrofa) [1] was “Active”. In addition, the affinity on Pepsin A, expressed as Ki, was 1.6 nM.
On to `CC(C)CCNC(=O)[C@H](C)NC(=O)C[C@H](O)[C@H](CC(C)C)NC(=O)[C@@H](NC(=O)CC(C)(C)C)C(C)C`, for which the Ki at Pepsin A is 7.5 nM. On Pepsin A (Sus scrofa) [2], the TDI result is “inactive”.
